This is an account of results in ChEMBL document CHEMBL1949510, “Design and synthesis of 6,6-fused heterocyclic amides as raf kinase inhibitors” (Bioorg Med Chem Lett, 2012).

Data set [1] addresses T1, Serine/threonine-protein kinase B-raf (Homo sapiens, UniProt P15056, V600E). In words: Inhibition of N-terminus His6-tagged Braf V600E mutant expressed in insect Sf9 cells assessed as Mek phosphorylation after 2 hrs by ELISA. A digest of the protocol: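 Biochemical assay with the purified BrafV600E kinase domain, not the full-length protein.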
(In general: ELISA stands for enzyme-linked immunosorbent assay.)

Data set [2] addresses T1, Serine/threonine-protein kinase B-raf. Kind of data set: Inhibition of Braf V600E mutant-mediated Erk phosphorylation in human SK-MEL-28 cells after 4 hrs by Western blot analysis. In kind it is cell-based.
Data set [3] can be described thus: Apparent permeability from apical to basolateral side in human Caco2 cells. The note with it: Caco-2. In kind it is ADME, cell-based.
Data set [4] in a line: Solubility of the compound at pH 7. In kind it is physicochemical. The note with it: buffer.
Data set [5] addresses Macrophage colony-stimulating factor 1 receptor (Homo sapiens, UniProt P07333). Kind of data set: Inhibition of CSFR1. An outline of the steps: (§1)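 Selectivity profiling panel of 50 kinases spanning RTKs, STKs, TKs and AGC kinases.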
Data set [6] deals with T2, Receptor-type tyrosine-protein kinase FLT3 (Homo sapiens, UniProt P36888).
T2 sequence (P36888 whole entry): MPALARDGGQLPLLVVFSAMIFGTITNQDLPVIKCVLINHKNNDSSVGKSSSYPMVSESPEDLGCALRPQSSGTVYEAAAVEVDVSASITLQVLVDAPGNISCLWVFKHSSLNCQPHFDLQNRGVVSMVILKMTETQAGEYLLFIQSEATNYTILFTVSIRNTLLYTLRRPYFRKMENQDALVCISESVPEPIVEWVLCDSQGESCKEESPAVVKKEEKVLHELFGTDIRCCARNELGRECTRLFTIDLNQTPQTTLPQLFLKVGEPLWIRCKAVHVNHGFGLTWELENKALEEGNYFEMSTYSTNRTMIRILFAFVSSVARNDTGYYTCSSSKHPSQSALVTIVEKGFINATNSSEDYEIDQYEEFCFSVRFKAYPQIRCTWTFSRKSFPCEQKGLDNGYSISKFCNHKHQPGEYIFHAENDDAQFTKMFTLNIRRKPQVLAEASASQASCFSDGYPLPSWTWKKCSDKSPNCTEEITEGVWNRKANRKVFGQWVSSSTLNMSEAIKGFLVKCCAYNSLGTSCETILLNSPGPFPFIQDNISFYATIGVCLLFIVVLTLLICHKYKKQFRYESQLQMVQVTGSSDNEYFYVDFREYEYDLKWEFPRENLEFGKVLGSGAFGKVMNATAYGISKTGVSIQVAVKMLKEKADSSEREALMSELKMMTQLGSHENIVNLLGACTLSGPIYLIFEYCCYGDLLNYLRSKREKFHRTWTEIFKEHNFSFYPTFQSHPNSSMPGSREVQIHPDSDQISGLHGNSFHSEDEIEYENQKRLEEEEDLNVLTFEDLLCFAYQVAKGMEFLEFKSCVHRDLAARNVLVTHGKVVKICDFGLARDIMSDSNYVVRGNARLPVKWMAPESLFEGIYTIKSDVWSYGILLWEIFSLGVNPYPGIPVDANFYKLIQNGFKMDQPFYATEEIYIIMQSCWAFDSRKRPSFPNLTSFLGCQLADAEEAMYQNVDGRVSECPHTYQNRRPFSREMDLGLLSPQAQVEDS
In words: Inhibition of Flt3. An outline of the steps: as §1

Data set [7] has as its target Vascular endothelial growth factor receptor 2 (Homo sapiens, UniProt P35968). Kind of data set: Inhibition of KDR. A digest of the protocol:
as §1

The target of data set [8] is Tyrosine-protein kinase ABL1 (Homo sapiens, UniProt P00519). In words: Inhibition of cABL. An outline of the steps:
as §1

Data set [9] is described as follows: Clearance in mouse at 20 mg/kg, po administered as single dose. In kind it is ADME, organism-based. Details: dose 20 mg/kg, route oral. The note with it: in vivo.
Another data set concerns Mus musculus. Kind of data set: Volume of distribution in mouse at 20 mg/kg, po administered as single dose. The class given is ADME, organism-based. More on the design: dose 20 mg/kg, route oral. The note with it: in vivo.
Data set [10] is described as follows: Half life in mouse at 20 mg/kg, po administered as single dose. The class given is ADME, organism-based. More on the design: dose 20 mg/kg, route oral. The note with it: in vivo.
Data set [11] in a line: Oral bioavailability in mouse at 20 mg/kg administered as single dose. The class given is ADME, organism-based. The note with it: in vivo.

Chain of Tyrosine-protein kinase ABL1 (P00519 whole entry): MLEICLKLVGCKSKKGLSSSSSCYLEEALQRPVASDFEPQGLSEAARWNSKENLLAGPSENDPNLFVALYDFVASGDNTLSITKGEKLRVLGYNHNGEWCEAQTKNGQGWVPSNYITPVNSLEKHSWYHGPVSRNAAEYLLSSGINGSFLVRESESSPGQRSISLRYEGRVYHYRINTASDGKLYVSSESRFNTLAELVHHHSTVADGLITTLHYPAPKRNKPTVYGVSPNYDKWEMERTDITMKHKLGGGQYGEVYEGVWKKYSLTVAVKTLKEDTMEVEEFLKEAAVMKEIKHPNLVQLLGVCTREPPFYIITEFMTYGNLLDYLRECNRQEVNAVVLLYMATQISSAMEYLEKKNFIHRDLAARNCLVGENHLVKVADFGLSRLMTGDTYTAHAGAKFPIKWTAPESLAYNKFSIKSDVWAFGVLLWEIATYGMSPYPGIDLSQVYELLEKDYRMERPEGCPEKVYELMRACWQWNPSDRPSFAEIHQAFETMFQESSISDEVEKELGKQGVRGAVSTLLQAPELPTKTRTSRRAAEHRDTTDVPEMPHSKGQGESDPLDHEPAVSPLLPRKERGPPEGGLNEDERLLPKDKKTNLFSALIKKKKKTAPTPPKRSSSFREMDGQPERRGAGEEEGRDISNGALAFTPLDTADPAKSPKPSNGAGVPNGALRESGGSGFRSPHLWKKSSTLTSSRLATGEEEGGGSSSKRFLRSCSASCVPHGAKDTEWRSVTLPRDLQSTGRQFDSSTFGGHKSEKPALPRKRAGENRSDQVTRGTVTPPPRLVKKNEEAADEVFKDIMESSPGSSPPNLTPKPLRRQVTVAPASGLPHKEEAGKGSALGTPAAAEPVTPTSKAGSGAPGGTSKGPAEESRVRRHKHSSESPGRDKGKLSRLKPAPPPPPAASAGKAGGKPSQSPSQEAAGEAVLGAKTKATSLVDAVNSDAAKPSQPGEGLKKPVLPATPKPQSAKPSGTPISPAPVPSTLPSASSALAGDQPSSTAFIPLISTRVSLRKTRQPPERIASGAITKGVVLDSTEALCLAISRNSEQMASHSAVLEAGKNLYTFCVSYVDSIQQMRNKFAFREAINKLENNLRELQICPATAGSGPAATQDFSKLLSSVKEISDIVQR
Chain of Vascular endothelial growth factor receptor 2 (P35968 whole entry): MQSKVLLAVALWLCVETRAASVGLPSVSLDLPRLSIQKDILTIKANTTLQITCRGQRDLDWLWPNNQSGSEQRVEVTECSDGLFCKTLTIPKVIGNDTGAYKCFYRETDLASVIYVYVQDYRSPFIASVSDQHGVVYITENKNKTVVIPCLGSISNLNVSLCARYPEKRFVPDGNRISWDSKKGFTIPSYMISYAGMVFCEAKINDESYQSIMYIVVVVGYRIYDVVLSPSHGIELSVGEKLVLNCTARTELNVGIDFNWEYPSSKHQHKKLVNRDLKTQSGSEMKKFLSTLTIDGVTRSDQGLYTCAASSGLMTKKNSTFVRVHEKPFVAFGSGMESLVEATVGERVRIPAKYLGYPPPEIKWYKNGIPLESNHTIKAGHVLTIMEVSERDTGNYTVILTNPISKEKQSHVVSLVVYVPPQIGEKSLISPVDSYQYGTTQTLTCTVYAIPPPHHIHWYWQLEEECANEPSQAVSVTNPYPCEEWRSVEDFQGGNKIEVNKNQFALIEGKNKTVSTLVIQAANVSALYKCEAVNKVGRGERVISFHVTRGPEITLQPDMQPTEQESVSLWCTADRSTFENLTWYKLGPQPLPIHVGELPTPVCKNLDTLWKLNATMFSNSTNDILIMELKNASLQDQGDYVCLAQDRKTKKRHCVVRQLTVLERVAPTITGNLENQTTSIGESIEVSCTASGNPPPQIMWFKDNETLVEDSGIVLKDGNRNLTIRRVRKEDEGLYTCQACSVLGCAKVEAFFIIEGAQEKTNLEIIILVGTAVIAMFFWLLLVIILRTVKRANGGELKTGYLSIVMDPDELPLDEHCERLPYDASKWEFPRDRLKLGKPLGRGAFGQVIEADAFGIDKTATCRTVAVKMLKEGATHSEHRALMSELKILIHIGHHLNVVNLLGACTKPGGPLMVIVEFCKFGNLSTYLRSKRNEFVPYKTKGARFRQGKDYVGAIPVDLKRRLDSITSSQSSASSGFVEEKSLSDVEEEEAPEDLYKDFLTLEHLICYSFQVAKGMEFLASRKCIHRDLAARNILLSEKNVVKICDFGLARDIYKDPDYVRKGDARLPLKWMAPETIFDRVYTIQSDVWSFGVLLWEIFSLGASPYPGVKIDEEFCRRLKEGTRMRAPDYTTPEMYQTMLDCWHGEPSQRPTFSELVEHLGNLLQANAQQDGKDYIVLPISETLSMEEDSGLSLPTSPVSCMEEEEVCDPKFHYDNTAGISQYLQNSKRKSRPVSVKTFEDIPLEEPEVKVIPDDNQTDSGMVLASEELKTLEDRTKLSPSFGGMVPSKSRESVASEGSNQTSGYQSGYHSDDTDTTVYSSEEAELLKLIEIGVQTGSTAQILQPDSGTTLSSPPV
T1 sequence (P15056 2-766 V600E limits assumed): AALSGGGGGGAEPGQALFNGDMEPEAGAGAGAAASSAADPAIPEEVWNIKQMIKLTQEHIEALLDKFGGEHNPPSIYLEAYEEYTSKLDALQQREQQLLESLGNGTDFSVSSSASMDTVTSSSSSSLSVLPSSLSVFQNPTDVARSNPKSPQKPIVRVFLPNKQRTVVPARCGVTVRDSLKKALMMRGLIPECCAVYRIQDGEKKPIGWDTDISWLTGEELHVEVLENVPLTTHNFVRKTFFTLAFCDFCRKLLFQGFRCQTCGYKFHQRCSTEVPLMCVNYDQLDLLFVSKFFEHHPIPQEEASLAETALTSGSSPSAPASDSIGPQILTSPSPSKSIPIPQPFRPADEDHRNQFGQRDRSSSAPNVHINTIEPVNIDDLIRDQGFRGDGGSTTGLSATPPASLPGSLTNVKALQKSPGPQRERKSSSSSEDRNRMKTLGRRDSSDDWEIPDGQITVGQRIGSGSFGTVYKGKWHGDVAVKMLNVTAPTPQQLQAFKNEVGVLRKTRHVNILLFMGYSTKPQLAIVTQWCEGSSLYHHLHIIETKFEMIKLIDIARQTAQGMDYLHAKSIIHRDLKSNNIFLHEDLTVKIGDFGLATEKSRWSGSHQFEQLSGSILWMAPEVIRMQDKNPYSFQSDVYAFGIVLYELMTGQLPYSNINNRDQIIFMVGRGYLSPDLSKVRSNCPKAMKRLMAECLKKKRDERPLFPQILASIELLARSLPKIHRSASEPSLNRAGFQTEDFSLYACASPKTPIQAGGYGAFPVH
Chain of Macrophage colony-stimulating factor 1 receptor (P07333 whole entry): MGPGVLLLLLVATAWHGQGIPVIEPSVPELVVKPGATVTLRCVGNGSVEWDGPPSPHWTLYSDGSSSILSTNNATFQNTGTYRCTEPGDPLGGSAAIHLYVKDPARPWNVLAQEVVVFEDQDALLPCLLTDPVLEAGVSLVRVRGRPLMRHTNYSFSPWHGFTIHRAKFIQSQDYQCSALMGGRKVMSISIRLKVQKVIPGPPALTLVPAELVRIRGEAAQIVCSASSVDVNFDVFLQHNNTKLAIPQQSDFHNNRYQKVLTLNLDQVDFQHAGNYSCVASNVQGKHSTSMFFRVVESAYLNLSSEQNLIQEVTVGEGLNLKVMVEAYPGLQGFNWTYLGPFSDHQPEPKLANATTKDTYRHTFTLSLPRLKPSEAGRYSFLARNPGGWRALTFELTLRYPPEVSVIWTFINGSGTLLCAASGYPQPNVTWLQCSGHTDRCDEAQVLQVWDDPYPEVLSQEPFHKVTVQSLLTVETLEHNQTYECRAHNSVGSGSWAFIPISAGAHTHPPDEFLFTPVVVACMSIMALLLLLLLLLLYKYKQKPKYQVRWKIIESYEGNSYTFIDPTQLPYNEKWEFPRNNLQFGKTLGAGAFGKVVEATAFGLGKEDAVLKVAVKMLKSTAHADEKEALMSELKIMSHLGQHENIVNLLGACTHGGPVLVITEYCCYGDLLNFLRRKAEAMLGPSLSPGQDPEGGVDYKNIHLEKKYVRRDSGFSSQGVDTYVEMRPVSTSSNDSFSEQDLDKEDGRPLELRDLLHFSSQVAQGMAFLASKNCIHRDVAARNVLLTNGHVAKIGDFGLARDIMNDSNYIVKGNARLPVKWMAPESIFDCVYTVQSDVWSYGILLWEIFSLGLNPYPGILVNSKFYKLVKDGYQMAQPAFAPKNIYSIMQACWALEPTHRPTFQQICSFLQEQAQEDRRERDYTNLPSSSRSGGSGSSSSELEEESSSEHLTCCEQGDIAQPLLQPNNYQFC

As a reminder, the IC50 is the concentration that gives 50% inhibition. The term EC50 denotes the concentration needed to bring the measured effect to its halfway point. A higher EC50 goes with lower potency in that assay. What is called Papp A→B is the apparent permeability from the apical to the basolateral side of a cell layer. Usually solubility stands for how much of the substance goes into solution per volume. Higher therefore signals much dissolved substance. Consider `CNC(=O)c1cc(Oc2ccc3nc(Nc4ccc(-c5cccnc5)cc4)ncc3c2)ccn1`, for which the IC50 in data set [1] is 25000 nM. The same compound had an EC50 in [2] of more than 10000 nM. For the same compound, the Papp A→B in data set [3] was less than 1 ×10⁻⁶ cm/s. In addition, in data set [4], the solubility was less than 1 µM.
In the case of `CNC(=O)c1cc(Oc2ccc3nc(Nc4cccc(C(F)(F)F)c4)ncc3c2)ccn1`, the 50% inhibitory concentration (IC50) in data set [1] came out at 640 nM. In data set [2], this compound came in with an EC50 of more than 10000 nM. The Papp A→B in [3] is less than 1 ×10⁻⁶ cm/s. In addition, the solubility in [4] is less than 1 µM.
In the same order, the values of `CNC(=O)c1cc(Oc2ccc3nc(Nc4ccc(Oc5ccccc5)cc4)ncc3c2)ccn1` are 600 nM, more than 10000 nM, less than 1 ×10⁻⁶ cm/s and less than 1 µM.
For the compound `CNC(=O)c1cc(Oc2ccc3nc(Nc4cccc(C(C)(C)C)c4)ncc3c2)ccn1`, the IC50 is 45 nM in data set [1]; less than 1000 nM in [5]; less than 1000 nM in [6]; less than 1000 nM in data set [7]; less than 1000 nM in data set [8]. Besides, the 50% effective concentration (EC50) in [2] is more than 10000 nM. Further, the apparent permeability from apical to basolateral (Papp A→B) in data set [3] was less than 1 ×10⁻⁶ cm/s. Further, the solubility in data set [4] is less than 1 µM.
On to `CNC(=O)c1cc(Oc2ccc3nc(Nc4ccc(C(F)(F)F)cc4)ncc3c2)ccn1`, for which, in data set [1], the IC50 stood at 67 nM. The compound also had an EC50 in [2] of more than 10000 nM. Also, in data set [3], the apical-to-basolateral permeability (Papp A→B) was less than 1 ×10⁻⁶ cm/s. Further, the solubility in data set [4] was less than 1 µM.
For the compound `CNC(=O)c1cc(Oc2ccc3nc(Nc4cccc(C(C)(C)C)c4)ccc3c2)ccn1`, the IC50 in data set [1] is 26 nM; in data set [5], less than 1000 nM; in [6], less than 1000 nM; in data set [7], less than 1000 nM; in data set [8] it was less than 1000 nM. In data set [2], the EC50 is more than 10000 nM. The Papp A→B in [3] was less than 1 ×10⁻⁶ cm/s. For the same compound, the solubility in data set [4] was less than 1 µM.
The CL/F is clearance divided by bioavailability, as obtained after extravascular dosing. Broadly, the half-life is how long it takes for the measured level to halve. Low readings indicate fast loss, high ones slow loss. In general, bioavailability refers to dose-corrected exposure relative to a reference, in per cent. The low end stands for little systemic uptake, the high end for much systemic uptake. Take `CNC(=O)c1cc(Oc2ccc3nc(Nc4cccc(C(C)C)c4)ncc3c2)ccn1`: the IC50 in [1] is 150 nM. In data set [2], the EC50 was more than 10000 nM. Also, in data set [3], the Papp A→B was less than 1 ×10⁻⁶ cm/s. This compound had a solubility in [4] of less than 1 µM. This compound also registered a CL/F in data set [9] of 53.1 mL/min/kg. The Vd in the data set with Mus musculus is 4.717 L/kg. The compound also yielded a half-life in data set [10] of 7.8 h. In addition, the bioavailability in [11] stood at 35%.
Consider `CNC(=O)c1cc(Oc2ccc3nc(Nc4cccc(Br)c4)ncc3c2)ccn1`, for which the half-maximal inhibitory concentration (IC50) in data set [1] stood at 180 nM. This compound gave an EC50 in [2] of more than 10000 nM. In data set [3], the Papp A→B was less than 1 ×10⁻⁶ cm/s. Besides, the solubility in data set [4] was less than 1 µM.
In the same order, the values of `CNC(=O)c1cc(Oc2ccc3nc(Nc4ccc(F)cc4)ncc3c2)ccn1` are 600 nM, more than 10000 nM, less than 1 ×10⁻⁶ cm/s and less than 1 µM.
In the same order, the values of `O=C(NCCO)c1cc(Oc2ccc3nc(Nc4ccc(Br)cc4)ncc3c2)ccn1` are 8600 nM, more than 10000 nM, less than 1 ×10⁻⁶ cm/s and less than 1 µM.
The corresponding values for `O=C(NCCN1CCCCC1)c1cc(Oc2ccc3nc(Nc4ccc(Br)cc4)ncc3c2)ccn1` are 1300 nM, more than 10000 nM, less than 1 ×10⁻⁶ cm/s and less than 1 µM.
For `CNC(=O)c1cc(Oc2ccc3nc(Nc4ccc(Br)cc4)ncc3c2)ccn1`, in data set [1], the IC50 came to 310 nM. Further, the EC50 in [2] was more than 10000 nM. In addition, the Papp A→B in data set [3] is less than 1 ×10⁻⁶ cm/s. The compound also yielded a solubility in data set [4] of less than 1 µM.
The corresponding values for `CNC(=O)c1cc(Oc2ccc3nc(Nc4cccc(OC(F)(F)F)c4)ncc3c2)ccn1` are 70 nM, more than 10000 nM, less than 1 ×10⁻⁶ cm/s and less than 1 µM.
The corresponding values for `CCc1ccccc1Nc1ncc2cc(Oc3ccnc(C(=O)NC)c3)ccc2n1` are 1300 nM, more than 10000 nM, less than 1 ×10⁻⁶ cm/s and less than 1 µM.
On to `CNC(=O)c1cc(Oc2ccc3c(c2)nc(Nc2cccc(C(C)(C)C)c2)n3C)ccn1`, for which the Papp A→B in data set [3] is less than 1 ×10⁻⁶ cm/s. In addition, in data set [4], the solubility is less than 1 µM.
For the compound `CNC(=O)c1cc(Oc2ccc3nc(Nc4ccc(OC)cc4)ncc3c2)ccn1`, in [1], the IC50 was 390 nM. Also, in data set [2], the EC50 is more than 10000 nM. For the same compound, the Papp A→B in data set [3] is less than 1 ×10⁻⁶ cm/s. The solubility in data set [4] was less than 1 µM.
The corresponding values for `CNC(=O)c1cc(Oc2ccc3nc(Nc4ccc(C(C)C)cc4)ncc3c2)ccn1` are 1 nM, more than 10000 nM, less than 1 ×10⁻⁶ cm/s and less than 1 µM.
The corresponding values for `CNC(=O)c1cc(Oc2ccc3nc(Nc4cccc(Cl)c4)ncc3c2)ccn1` are 660 nM, more than 10000 nM, less than 1 ×10⁻⁶ cm/s and less than 1 µM.
The corresponding values for `CNC(=O)c1cc(Oc2ccc3nc(Nc4ccccc4)ncc3c2)ccn1` are 2200 nM, more than 10000 nM, less than 1 ×10⁻⁶ cm/s and less than 1 µM.
For `CNC(=O)c1cc(Oc2ccc3nc(Nc4ccccc4Br)ncc3c2)ccn1`, in [1], the IC50 stood at 24000 nM. In data set [2], this compound displayed an EC50 of more than 10000 nM. The Papp A→B in data set [3] was less than 1 ×10⁻⁶ cm/s. The solubility in data set [4] was less than 1 µM.
The corresponding values for `CNC(=O)c1cc(Oc2ccc3nc(Nc4ccc(OC(F)(F)F)cc4)ncc3c2)ccn1` are 80 nM, more than 10000 nM, less than 1 ×10⁻⁶ cm/s and less than 1 µM.
With `CNC(=O)c1cc(Oc2ccc3nc(Nc4cccc(C(C)(C)C)c4)cnc3c2)ccn1`, the IC50 was 25 nM in data set [1]; less than 1000 nM in data set [5]; less than 1000 nM in [6]; less than 1000 nM in data set [7]; less than 1000 nM in data set [8]. This compound registered an EC50 in [2] of more than 10000 nM. In addition, the apical-to-basolateral permeability (Papp A→B) in data set [3] was less than 1 ×10⁻⁶ cm/s. Further, the solubility in data set [4] was less than 1 µM.
On to `CNC(=O)c1cc(Oc2ccc3nc(Nc4ccccc4Oc4ccccc4)ncc3c2)ccn1`, for which, in data set [1], the half-inhibitory concentration (IC50) stood at 5300 nM. The EC50 in [2] is more than 10000 nM. In addition, the Papp A→B in data set [3] was less than 1 ×10⁻⁶ cm/s. Besides, the solubility in data set [4] is less than 1 µM.
